# Assay results: PubChem BioAssay
# Active and inactive are the calls of the source.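 The calls were made as follows: active = duplicate-averaged activation above buffer control mean plus 5 SD of those controls; inactive = the rest.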
# Experiment: thallium flux activation in parental CHO cells, counter-screen for KCNQ1 potentiator project (AID 493006);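 as to activation: fluorescence ratio of max minus min over baseline after K+ and Tl+ depolarization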
# Conditions: parental CHO-K1 cells, FluxOR thallium flux, at 10 µM; hits give high values
# Method in brief: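 Material: untransfected host CHO-K1 cells with FluxOR thallium dye. Timing: overnight 37 °C plating, 90 min RT dye, 20 min compound. Detection: kinetic FluxOR fluorescence, 10 s baseline, 110 s after stimulus. Read-out basis: max-minus-min fluorescence over baseline, percent of buffer-to-R-L3 span. Replicates: duplicate wells per compound, percent values averaged.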
SMILES,outcome,activation
CN(C)c1ccc(C(=O)Nc2nnc(C3=COCCO3)o2)cc1,inactive,–
CCOc1ccc(C(=O)N2CCCC(c3nc(-c4ccc(C)o4)no3)C2)cc1 (stereo not given),inactive,–
CCCCn1c(=O)nc2n(-c3ccccc3C)c3ccccc3cc-2c1=O,inactive,–
CCN(c1ccccc1)S(=O)(=O)c1ccc(OC)c(NC(=O)COc2ccc(C(C)=O)cc2)c1,inactive,–
Cc1[nH]n(-c2ccc(F)cc2)c(=O)c1/C=N/c1sc2c(c1C#N)CCCC2,–,276% (active)
COc1ccc(C)cc1NC(=O)C(=O)NNC(=O)c1ccco1,–,377% (active)
CCC1CCCCN1C(=S)NC(=O)c1cccc([N+](=O)[O-])c1 (stereo not given),–,232% (active)
CCCn1cc(NC(=O)c2cc(-c3ccccc3)on2)cn1,inactive,–
CCSc1nc2c(sc3ccccc32)c(=O)n1C(C)C,–,310% (active)
COC(=O)c1sc(NC(=S)NC(=O)c2ccccc2F)nc1C,inactive,–
O=c1cc(N2CCc3ccccc32)[nH]c(=O)n1Cc1ccc(F)cc1,inactive,–
CCc1cc(-c2n[nH]c(C)c2-c2nc3ccccc3s2)c(O)cc1OCC(=O)NN,inactive,–
CCOC(=O)C1CCN(C(=O)c2c(C)oc3c2C(=O)c2ccccc2C3=O)CC1,inactive,–
CC1CN(c2nc(-c3ccc(Br)cc3)nnc2-c2ccccc2)CC(C)N1 (stereo not given),inactive,–
Cc1cc(C(=O)N2CCCC(N3CCN(c4cccc(Cl)c4)CC3)C2)n(C)n1 (stereo not given),inactive,–
COc1ccc(NC(=S)NC(=O)c2ccccc2Cl)cc1,inactive,–
Cc1cc(/C=N\NC(=O)CC(=O)NC2CCCCC2)c(C)n1-c1cccc(Cl)c1Cl,inactive,–
CCOc1ccc2nc(/N=C/c3c(C)[nH]n(-c4ccccc4)c3=O)sc2c1,–,370% (active)
COc1ccc(CCNC(=O)c2c(C)nc3ccccn23)cc1,inactive,–
Cc1ccnc(NS(=O)(=O)c2ccc(NC(=O)C34CC5CC(CC(C5)C3)C4)cc2)n1,inactive,–

SMILES,outcome,activation
CCCCN1CNC(=S)N(c2ccccc2OCC)C1,inactive,–
Cc1ccc(/C=C/C(=O)c2ccccc(=O)c2O)c(C)c1,–,244% (active)
N#Cc1ccccc1Oc1ccccc1C=O,–,143% (active)
CCCCCCCC/C=C\CCCCCCCC(=O)O,–,143% (active)
Oc1ccc(CN2CCCCC2)c2cccnc12,–,170% (active)
Cc1sc2ncnc(SCC(=O)NC(=O)c3cccn3C)c2c1C,–,170% (active)
CSc1ccc(NC(=O)CC(C)=O)cc1,inactive,–
CCS(=O)(=O)Nc1ccc(C(=O)CC2(O)C(=O)Nc3ccccc32)cc1 (stereo not given),inactive,–
O=C(CSc1nnc(SCc2cccc3ccccc23)s1)c1ccc2c(c1)OCO2,–,163% (active)
CC(C)Cn1c(=S)[nH]c2cc(Cl)ccc21,–,196% (active)
CCOc1ccc(N=Nc2ccc(O)c3ncccc23)cc1,inactive,–
CCOC(=O)c1cnc(SCC(=O)Nc2nc(C)c(C)s2)nc1N,inactive,–
O=C(O)C1C2CCC(O2)C1C(=O)NCCC1=CCCCC1 (stereo not given),inactive,–
S=c1nc[nH]c2c1sc1nc(-c3ccccc3)c3c(c12)CCCC3,–,456% (active)
C=CCn1c(O)c(N=NC(=S)Nc2ccccc2F)c2ccccc21,–,352% (active)
O=C(Nc1nc2c(F)cc(F)cc2s1)C1COc2ccccc2O1 (stereo not given),–,142% (active)
COCCn1cnc2c1c(=O)n(CC#N)c(=O)n2Cc1ccccc1,inactive,–
Cc1cc(C)nc(NC(=O)/C=C/c2ccccc2Cl)n1,inactive,–
CCOc1cc(CNCCCN2CCOCC2)ccc1OCC(=O)NC(C)(C)C,inactive,–
CC(C)(C)c1cc(C(=O)NNC(=O)c2ccc(Cl)cc2)no1,–,200% (active)
